IC50, Activity and inhibition of growth data for 28 compounds are collected here from ChEMBL document CHEMBL2046318, “Synthesis and biological evaluation of novel flavonols as potential anti-prostate cancer agents” (Eur J Med Chem, 2012).

Test [1] relates to CWR22R. The test can be described thus: Antiproliferative activity against human 22Rv1 cells incubated up to 144 hrs by Coulter particle count and size analyzer. In kind it is functional, cell-based. Particulars: 22Rv1, 144 h. In short, it runs like this:
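22rv1 cells in RPMI 1640 with 10% FBS were seeded at 5 × 10^3 per well, left to adhere overnight, then exposed to agents in DMSO (final DMSO <0.1%) for up to 144 h. Cells were trypsinised and counted on a Coulter counter. Cell number as % of DMSO control was plotted against log concentration at 144 h, and the IC50 was taken from the straight-line fit. Mean of 3–6 experiments.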

Test [2] has as its system CWR22R. The test can be described thus: Inhibition of androgen receptor expression in human 22Rv1 cells assessed as AR protein level at 10 uM after 72 hrs by densitometry relative to untreated control. In kind it is functional. On the set-up: scale not given: the % may be the effect or the level left. An outline of the steps:
(§1)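 22rv1 cells were seeded at 2 × 10^5 per well, left to adhere overnight, then treated for 72 h at 10 or 20 µM. Cells were lysed in NP-40/deoxycholate/SDS buffer with protease and phosphatase inhibitors. 15 µg protein was run on SDS-PAGE and blotted, then probed with AR, PSA and actin antisera and an HRP secondary. Bands were quantified by densitometry as % of vehicle control, mean of 3–5 replicates with SD.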

For test [3], the system named is CWR22R. The test can be described thus: Inhibition of androgen receptor expression in human 22Rv1 cells assessed as AR protein level at 20 uM after 72 hrs by densitometry relative to untreated control. In kind it is functional. Further details: scale not given: the % may be the effect or the level left. An outline of the steps:
as §1

Test [4] concerns CWR22R. The test can be described thus: Inhibition of prostate specific antigen expression in human 22Rv1 cells assessed as PSA protein level at 10 uM after 72 hrs by densitometry relative to untreated control. In kind it is functional. Further details: scale not given: the % may be the effect or the level left. An outline of the steps: as §1
Test [5] concerns CWR22R. The test is described as follows: Inhibition of prostate specific antigen expression in human 22Rv1 cells assessed as PSA protein level at 20 uM after 72 hrs by densitometry relative to untreated control. In kind it is functional. On the set-up: scale not given: the % may be the effect or the level left. In short, it runs like this:
as §1

The test system of test [6] is CWR22R. The test is described as follows: Growth inhibition of human 22Rv1 cells at 0.1 uM incubated up to 144 hrs by Coulter particle count and size analyzer. Particulars: 22Rv1, 144 h, read-out: GI. In kind it is functional.
Test [7] has as its system CWR22R. The test can be described thus: Growth inhibition of human 22Rv1 cells at 0.01 uM incubated up to 144 hrs by Coulter particle count and size analyzer. The class given is functional. Particulars: 22Rv1, 144 h, read-out: GI.
Test [8] concerns CWR22R. The test is described as follows: Growth inhibition of human 22Rv1 cells at 50 uM incubated up to 144 hrs by Coulter particle count and size analyzer. To be noted: 22Rv1, 144 h, read-out: GI. The class given is functional.

Molecules are shown by their SMILES. Bounds are passed on as bounds.

In the test with CWR22R [1], `O=c1c(O)c(-c2cc(O)c(O)c(O)c2)oc2cc(F)ccc12` came in with an IC50 of 11.6 µM. Besides, the Activity in the test with CWR22R [2] is on record as 100%; with CWR22R [3], 94%; in the test with CWR22R [4], 111%; with CWR22R [5] it was 106%.
In turn, `COc1ccc(-c2oc3cc(F)ccc3c(=O)c2O)cc1` showed a 50% inhibitory concentration (IC50) in the test on CWR22R [1] of 7.1 µM. The Activity with CWR22R [2] was found to be 112%; in the test on CWR22R [3], 104%; in the test with CWR22R [4] it was 70%; in the test with CWR22R [5], 62%.
The like results for `COc1cc(-c2oc3cc(F)ccc3c(=O)c2O)cc(OC)c1OC` were, in that order, 4 µM, 112%, 75%, 37% and 22%.
In the same order, the values of `O=c1c(O)c(-c2ccc(O)c(O)c2)oc2cc(F)cc(F)c12` are 16.3 µM, 116%, 86%, 61% and 22%.
The like results for `O=c1c(O)c(-c2ccc(O)cc2)oc2cc(F)cc(F)c12` were, in that order, 28.7 µM, 136%, 96%, 77% and 33%.
Consider `O=c1c(O)c(-c2ccc(O)c(O)c2)oc2cc(O)ccc12` [FISETIN], for which 25.9 µM corresponded to half-maximal inhibition in the test with CWR22R [1] (IC50). For the same compound, the Activity in the test with CWR22R [2] is reported as 109%; in the test on CWR22R [3], 101%; in the test on CWR22R [4], 51%; in the test with CWR22R [5], 44%.
In the case of `O=c1c(O)c(-c2cc(O)c(O)c(O)c2)oc2ccccc12`, in the test on CWR22R [1], inhibition was half-maximal at 7.7 µM (IC50). Further, the Activity in the test on CWR22R [2] is reported as 94%; with CWR22R [3], 89%; in the test on CWR22R [4], 110%; with CWR22R [5], 109%.
`COc1ccc(-c2oc3ccccc3c(=O)c2O)cc1` yielded an IC50 with CWR22R [1] of 30.5 µM. Further, the Activity was 71% with CWR22R [2], 61% in the test with CWR22R [3], 127% with CWR22R [4] and 115% in the test with CWR22R [5].
Turning to `O=c1c(O)c(-c2ccc(O)cc2)oc2cc(O)ccc12` [RESOKAEMPFEROL], the IC50 in the test on CWR22R [1] turned out to be 30.2 µM. For the same compound, the Activity in the test with CWR22R [2] is 141%; in the test with CWR22R [3] it was 125%; in the test on CWR22R [4] it was 47%; in the test with CWR22R [5], 39%.
`COc1ccc(-c2oc3cc(F)cc(F)c3c(=O)c2O)cc1OC`: inhibition in the test on CWR22R [1] was half-maximal at 7.4 µM (IC50). The Activity in the test on CWR22R [2] was 110%; in the test with CWR22R [3], 94%; with CWR22R [4], 78%; in the test on CWR22R [5], 88%.
Take `COc1cc(OC)cc(-c2oc3ccccc3c(=O)c2O)c1`: the 50% inhibitory concentration (IC50) with CWR22R [1] was determined as 12.4 µM. In addition, the Activity is reported as 74% in the test with CWR22R [2], 72% in the test on CWR22R [3], 133% with CWR22R [4] and 109% in the test on CWR22R [5].
`O=c1c(O)c(-c2ccc(O)cc2)oc2cc(F)ccc12` gave an IC50 in the test on CWR22R [1] of 8.4 µM. Besides, the Activity is on record as 129% in the test on CWR22R [2], 64% with CWR22R [3], 32% with CWR22R [4] and 3% with CWR22R [5].
In the test with CWR22R [1], `COc1cccc(-c2oc3ccccc3c(=O)c2O)c1` yielded an IC50 of 5.3 µM. Moreover, the Activity with CWR22R [2] amounted to 64%; with CWR22R [3], 23%; in the test with CWR22R [4], 27%; in the test with CWR22R [5], 13%.
On to `O=c1c(O)c(-c2ccc(O)cc2)oc2cc(O)cc(O)c12` [KAEMPFEROL], for which the half-maximal inhibitory concentration (IC50) in the test on CWR22R [1] was greater than 40 µM. Besides, the Activity with CWR22R [2] is 128%; in the test on CWR22R [3] it was 131%; with CWR22R [4], 33%; in the test with CWR22R [5] it was 37%.
With `COc1cc(-c2oc3cc(F)cc(F)c3c(=O)c2O)cc(OC)c1OC`, the IC50 in the test on CWR22R [1] turned out to be 5.9 µM. Besides, the Activity in the test with CWR22R [2] was 100%; in the test with CWR22R [3], 103%; in the test on CWR22R [4], 95%; with CWR22R [5] it was 68%.
In the test on CWR22R [1], `COc1cc(-c2oc3ccccc3c(=O)c2O)cc(OC)c1OC` showed an IC50 of 3.1 µM. The Activity in the test on CWR22R [2] amounted to 96%; in the test on CWR22R [3], 62%; in the test on CWR22R [4], 21%; in the test with CWR22R [5], 23%.
In the same order, the values of `O=c1c(O)c(-c2cc(O)c(O)c(O)c2)oc2cc(O)ccc12` [ROBINETIN] are 7.1 µM, 84%, 102%, 69% and 111%.
The like results for `O=c1c(O)c(-c2cc(O)c(O)c(O)c2)oc2cc(O)cc(O)c12` [MYRICETIN] were, in that order, 13.1 µM, 119%, 114%, 110% and 121%.
Consider `O=c1c(O)c(-c2ccc(O)c(O)c2)oc2cc(F)ccc12`, for which the midpoint of inhibition in the test on CWR22R [1], the IC50, lay at 9.2 µM. Also, the Activity in the test on CWR22R [2] amounted to 108%; in the test with CWR22R [3] it was 59%; in the test with CWR22R [4], 21%; in the test on CWR22R [5], 18%.
The like results for `O=c1c(O)c(-c2ccc(O)c(O)c2)oc2cc(O)cc(O)c12` [QUERCETIN] were, in that order, 15.5 µM, 114%, 120%, 40% and 31%.
The like results for `COc1ccc(-c2oc3cc(F)cc(F)c3c(=O)c2O)cc1` were, in that order, 15.8 µM, 115%, 111%, 85% and 66%.
In turn, `COc1cc(-c2oc3ccccc3c(=O)c2OC)cc(OC)c1OC` returned an IC50 in the test on CWR22R [1] of 2.6 µM. The Activity with CWR22R [2] is 94%; in the test on CWR22R [3] it was 80%; in the test on CWR22R [4], 167%; in the test on CWR22R [5] it was 149%.
In turn, `COc1ccc(-c2oc3cc(F)ccc3c(=O)c2O)cc1OC` returned an IC50 in the test on CWR22R [1] greater than 40 µM. Besides, the Activity was 129% with CWR22R [2], 120% in the test on CWR22R [3], 78% in the test on CWR22R [4] and 70% in the test with CWR22R [5].
In the case of `COc1cc(-c2oc3ccc(F)cc3c(=O)c2O)cc(OC)c1OC`, the IC50 with CWR22R [1] is 3.3 µM. For the same compound, the Activity with CWR22R [2] was 91%; in the test on CWR22R [3] it was 75%; in the test with CWR22R [4], 14%; with CWR22R [5], 5%.
As to `COc1ccc(-c2oc3ccccc3c(=O)c2O)cc1OC` [3-HYDROXY-3',4'-DIMETHOXYFLAVONE], the IC50 in the test with CWR22R [1] is 12.3 µM. The Activity with CWR22R [2] worked out at 63%; with CWR22R [3], 81%; with CWR22R [4], 61%; in the test with CWR22R [5], 56%.
In the same order, the values of `O=c1c(O)c(-c2cc(O)c(O)c(O)c2)oc2cc(F)cc(F)c12` are 6.3 µM, 118%, 90%, 134% and 132%.
`O=c1c(O)c(-c2ccccc2)oc2ccccc12` [FLAVONOL]: in the test with CWR22R [1], the IC50 was 14.9 µM. Moreover, the Activity in the test with CWR22R [2] is recorded as 100%; in the test on CWR22R [3], 92%; in the test with CWR22R [4] it was 124%; in the test with CWR22R [5] it was 80%.
In the test on CWR22R [1], `COc1cc(-c2oc3ccccc3c(=O)c2F)cc(OC)c1OC` registered an IC50 greater than 40 µM. Further, the inhibition of growth at 0.1 µM in the test with CWR22R [6] was 46%. Also, in the test on CWR22R [7], the inhibition of growth at 0.01 µM was 18%. Besides, in the test on CWR22R [8], the inhibition of growth at 50 µM came to 48%. Also, the Activity is listed as 110% in the test on CWR22R [2], 125% in the test on CWR22R [3], 63% with CWR22R [4] and 63% in the test on CWR22R [5].

The IC50 is the concentration needed to halve the response being measured.
